# KCNK3 block: human KCNK3 channel inhibition, primary screen | AID 602410 | CHO-KCNK3 thallium flux, FluxOR fluorescence; active compounds read low | B-score at 10 µM | 0.84% of 340,000 active | O14649;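 active = B-score under library mean minus 4 SD, starting fluorescence ratio at most library mean plus 5 SD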;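 also: more negative B-score means stronger inhibition of thallium flux through KCNK3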
# KCNK9 inh: human KCNK9 channel inhibition. 1.2% of 310,000 active. HEK293 KCNK9, FluxOR thallium flux fluorescence; active compounds read low. Q9NPC2. B-score at 10 µM;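 active = ratio B-score over 3 SD below the library mean, with starting fluorescence within 5 SD of its mean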;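 also: negative B-score means less thallium flux so channel inhibition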
# hERG protect: compounds protecting human hERG from proarrhythmic drug block; activation (rescue from dofetilide block), less the hit threshold, % at 10 µM; 0.51% of 310,000 active; CHO-hERG, FluxOR thallium flux, dofetilide IC70 present; Q12809; AID 1511;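 active = activation above the mean of controls blocked by dofetilide plus 5 SD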;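 also: thallium influx through hERG after potassium depolarization seen as dye fluorescence rise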
# KCNQ1 pot: potentiators or activators of human KCNQ1 potassium channel | P51787 | CHO-K1 KCNQ1, thallium flux FluxOR fluorescence; active compounds read high | B-score at 10 µM | 0.35% of 310,000 active;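 active = fluorescence ratio B-score, a plate-corrected score, at least three library SD, with initial intensity B-score within 5 SD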
#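 Medium – assay buffer, equal DMSO in all wells · Material – CHO-K1 cell line with stable KCNQ1 potassium channel expression · Signal – kinetic FluxOR thallium fluorescence, 10-s 1-Hz baseline, 110-s post-stimulus read · Compound – single concentration per compound, DMSO matched to controls · Schedule – 37 °C overnight plating, 90-min dark dye load, 20-min compound pretreatment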
# KCNQ1 inh: inhibitors of human KCNQ1 potassium channel | 1.3% of 310,000 active | B-score at 10 µM | CHO-K1 KCNQ1, FluxOR thallium flux fluorescence; active compounds read high;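 active = compounds whose thallium flux B-score, printed positive for inhibition, exceeds three library SD while starting fluorescence stays within three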;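 also: channel opened by potassium depolarization with thallium stimulus after 20 min compound exposure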
# Kir21 inh: Kir2.1 (mouse) channel inhibition; 0.85% of 310,000 active; P35561; B-score at 10 µM; HEK293-Kir2.1, FluxOR thallium flux fluorescence; active compounds read low; AID 1672;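 active = fluorescence ratio B-score at or below minus 3 SD of library scores, with starting-brightness B-score within 2 SD, cut at about -4.2 in these data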;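 also: channel flux triggered by added potassium and thallium sulfate stimulus; B-score of peak minus minimum fluorescence over baseline after thallium stimulus; more negative B-score means stronger Kir2.1 block with less thallium influx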
# Target sequence (P35561 whole entry, looked up): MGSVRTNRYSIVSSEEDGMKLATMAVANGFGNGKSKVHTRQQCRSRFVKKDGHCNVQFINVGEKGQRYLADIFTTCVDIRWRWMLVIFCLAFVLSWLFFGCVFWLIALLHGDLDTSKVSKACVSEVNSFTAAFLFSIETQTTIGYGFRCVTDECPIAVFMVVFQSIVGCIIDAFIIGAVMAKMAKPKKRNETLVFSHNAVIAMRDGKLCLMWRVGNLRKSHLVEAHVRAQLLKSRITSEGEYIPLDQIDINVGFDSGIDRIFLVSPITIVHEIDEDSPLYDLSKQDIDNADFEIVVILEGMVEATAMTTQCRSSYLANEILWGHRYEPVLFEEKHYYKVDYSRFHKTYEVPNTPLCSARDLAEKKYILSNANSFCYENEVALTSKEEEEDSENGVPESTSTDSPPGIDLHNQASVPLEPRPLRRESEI
# Active calls of the source: *; i = inactive; / = not tested or not shown. An excerpt weighted towards active compounds, which were near 3.7% of everything screened.
SMILES,KCNK3 block,KCNK9 inh,hERG protect,KCNQ1 pot,KCNQ1 inh,Kir21 inh
COc1ccc(N(CC(=O)N2CCN(Cc3ccccc3)CC2)S(C)(=O)=O)cc1OC,i,i,9.3*,i,i,-0.01
FC(F)(F)c1cccc(NC(=S)NNC(=S)NCc2ccccc2)c1,i,i,-15,i,7*,1.4
CC(C)(C)c1ccc(C(=O)NCCC(=O)NNC(=O)COc2ccccc2F)cc1,i,/,/,/,/,/
COC(=O)c1cc2ccsc2n1Cc1nc(-c2cccc(Cl)c2)oc1C,i,-7.3*,-1,i,i,0.17
O=C(Nc1ccc(Cl)cc1)Nn1cnnc1,i,i,5.7*,i,i,-1.7
CCC[C@@H](CN[C@@H](CNC)C(C)C)NCCCCc1ccccc1,i,i,-6,i,i,-2.2
COc1ccccc1CNC(=O)C1CCCN(S(=O)(=O)c2cccs2)C1 (configuration not stated),i,i,-12,i,i,2.1
COc1cccc(NC(=O)N2CCC(NC(=O)C3CCCCC3)CC2)c1,i,i,-1,i,i,0.36
O=C(Nc1cc([N+](=O)[O-])ccc1N1CCOCC1)c1ccco1,i,i,14*,i,i,-1.6
O=C(CSc1nnc(SCc2cccc3ccccc23)s1)N/N=C/C=C/c1ccccc1[N+](=O)[O-],i,-7.5*,-14,i,i,-0.12
CN1CCc2c(n(CC(O)CN(CCO)CCO)c3ccccc23)C1=O (configuration not stated),i,i,-8,i,i,-0.64
CCc1cc(CNC(=O)C2CCC(=O)N(CCc3cccc(F)c3)C2)on1 (configuration not stated),i,i,-5,i,i,-0.85
CC(=O)Oc1cc(C(=O)OCC(=O)N2CCc3ccccc3C2)cc(OC(C)=O)c1OC(C)=O,i,/,/,/,/,/
COc1ccccc1OCCn1cc(/C=N/n2cnnc2)c2ccccc21,i,i,-10,i,i,-1.8
CCOC(=O)C1CCN(c2ncnc3c(C)csc23)CC1,i,i,-4,i,i,0.28
COc1cc(C(=S)N2CCOCC2)ccc1OC(=O)c1ccc([N+](=O)[O-])cc1[N+](=O)[O-],i,i,5.9*,i,i,-0.01
O=c1ccc(-c2nc3ccccc3n2Cc2ccc(Cl)cc2)c[nH]1,i,i,-12,10*,i,-0.08
C#CCOCCOCCOCCNc1nc(N2CCN(C(=O)CCCCCCCCCCNC(=O)Cn3cc(CCCCCN)nn3)CC2)nc(N2CCN(C(=O)CCCCCCCCCCNC(=O)[C@@H](CCSC)n3cc(CCO)nn3)CC2)n1,i,/,/,/,/,/
O=C(O)CCc1ccc(-c2ccccc2)n1-c1cccc(C(=O)O)c1,i,i,-3,i,i,-0.34
Clc1ccc(/C(Cc2nc3ccccc3[nH]2)=N\Nc2ccccc2)cc1,i,-7.2*,-15,i,9*,-0.1
CNC[C@@H](CC1CCCCC1)NC[C@H](CC(C)C)NCCc1cccc(C(F)(F)F)c1,i,i,-30,i,9*,-8.8*
Clc1ccc(Nc2ccc(Cl)nn2)cc1,i,i,5.9*,i,i,0.7
Cc1cccc(OCCNc2cc(N3CCN(C)CC3)ccc2[N+](=O)[O-])c1,i,i,-19,i,i,-1.4
O=C(NC(=S)Nc1cccc2c(O)cccc12)c1ccco1,i,i,0,i,i,0.42
COc1ccccc1-c1cc(C(F)(F)F)nc(NCc2ccco2)n1,i,-7.3*,-22,i,i,-0.17
SMILES,KCNK3 block,KCNK9 inh,hERG protect,KCNQ1 pot,KCNQ1 inh,Kir21 inh
COc1cccc(NC(=O)NCC2CCN(Cc3ccc(F)cc3)CC2)c1,i,i,-6,8*,i,0
CCCC1=NN(C(=O)C(=O)Nc2ccc(Br)cc2)C(O)(C(F)(F)F)C1 (configuration not stated),i,i,-9,i,i,-0.22
O=C(Cc1ccc(Cl)cc1)NCCCNC(=O)c1cccnc1,i,i,-3,i,i,-0.01
COc1ccccc1C(=O)NC(=O)COC(=O)C1CC2CCCC(C1)C2=O (configuration not stated),i,i,-8,i,i,-0.41
CC(C)CC1=NN(C(=O)c2ccncc2)C(O)(C(F)(F)F)C1 (configuration not stated),i,i,-6,i,i,0
Cc1ccc(N2CCN(C(=O)Nc3cccc([N+](=O)[O-])c3)CC2C)cc1 (configuration not stated),i,i,-18,i,6*,0.01
C[C@H]1[C@@H](c2ccccc2)Oc2ccc(Cl)cc2S(=O)(=O)N1Cc1ccc(F)cc1F,i,/,/,/,/,/
CCc1cc(Cn2nc(-c3ccccc3)cc2C(=O)NCc2ccccc2OC)on1,i,i,-4,i,i,1.7
CN(NS(=O)(=O)c1ccc(Cl)cc1)c1nc(C(F)(F)F)nc2ccccc12,i,-7.6*,-20,i,i,0.28
Cc1ccc(C(=O)NCC(=O)OCC(=O)N(CC(C)C)c2c(N)n(Cc3ccccc3)c(=O)[nH]c2=O)cc1,i,i,-5,i,i,-0.6
CC(=O)c1c(C)[nH]c(C(=O)OCC(=O)Nc2ccc(C)cc2[N+](=O)[O-])c1C,i,i,-10,i,6*,0.02
O=C(Nc1cccc(NC(=O)c2cccs2)c1)c1ccc(F)cc1,i,-7.4*,-4,i,i,1
Cc1ccc(S(=O)(=O)N(C)C)cc1NC(=S)Nc1cccc2ccccc12,i,-7.1*,-5,i,i,-1.9
COc1cc2c(cc1OC)CN(C(=O)C1CCCN1S(=O)(=O)c1ccc(C)cc1)CC2 (configuration not stated),i,i,-8,i,i,-1.2
Cc1ccccc1NC(=O)CCN1CCCCCC1,i,i,4.8*,i,i,0.54
Cc1cccc(N2CCN(C(=O)c3ccncc3)CC2C)c1 (configuration not stated),i,i,6.1*,i,i,-0.16
Cc1ccc(-n2c(=O)c3c4c(sc3n3c(=S)[nH]nc23)CCC4)cc1,i,i,-16,i,i,-0.82
Cc1ccc(C[n+]2cccc(-c3ccccc3)c2)c(C)c1,i,i,-13,i,i,-4.3*
O=C(O)Cc1cc(I)c(Oc2ccc(O)c(I)c2)c(I)c1,/,i,9.9*,i,i,-2.5
O=[N+]([O-])c1cccc(-c2ccc(SCc3cccnc3)nn2)c1,i,i,-8,i,6*,1.1

# Compound activity as filed in PubChem.
